# Screening results as filed in PubChem.
# HNF4A DNA FP – change in binding of human HNF4 alpha to DNA. HNF4a-FITC DNA binding, fluorescence polarization, 1 h. activity change, % at 10 µM. 360,000 compounds, 0.3% hits; in the data active means activity change above about 30%, passing the limit was not always enough
# TPT1 inh – inhibitors of Candida albicans tRNA 2'-phosphotransferase TPT1; inhibition, % at 5 µM; 300,000 compounds, 0.81% hits; recombinant caTPT1, FP RNA substrate dephosphorylation;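 active means inhibition above the mean of all tested compounds plus 3 SD, set per screening campaign, cut at about 24% in these data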
# Rpn11 block – blocks the human proteasome subunit Rpn11; O00487; human 26S proteasome, Ub4-pepOG fluorescence polarization; 20S core pre-blocked with epoxomicin; calls only at 20 µM; 360,000 compounds, 0.59% hits;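 active means inhibition at 20 µM, scaled to each plate's controls, above about 33%, limit read from the data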
# SENP1 FRET inh – SENP1 (human) catalytic domain inhibition; Q9P0U3; recombinant SENP1 catalytic domain, CyPet-SUMO1-YPet FRET cleavage; inhibition, % at 10 µM; 360,000 compounds, 0.21% hits; AID 624204;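 active means inhibition at least 30% at 10 µM, raw YFP signal under a set limit, fluorescence ratio 0.5 to 1.5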
#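 Test system: hSENP1 catalytic domain, recombinant; Amount: 20 pM final SENP1 enzyme; Medium: Tris pH 8 buffer plus EDTA, NaCl, BME, BSA, NP40, catalase; Schedule: 50 min enzyme reaction, room temperature, light-protected; Technique: FRET fluorescence in CFP and YFP emission channels; Controls: no-enzyme wells low, DMSO-plus-enzyme wells high control.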
# UBC9 SUMO inh – blocks human SUMOylation mediated by UBC9 | P63279 | HTRF SUMOylation assay, SAE1/SAE2 + UBC9, in vitro | inhibition, % at 35 µM | 290,000 compounds, 0.36% hits; in the data active means inhibition above about 50%, passing the limit was not always enough
# Target sequence (P63279 whole entry, looked up): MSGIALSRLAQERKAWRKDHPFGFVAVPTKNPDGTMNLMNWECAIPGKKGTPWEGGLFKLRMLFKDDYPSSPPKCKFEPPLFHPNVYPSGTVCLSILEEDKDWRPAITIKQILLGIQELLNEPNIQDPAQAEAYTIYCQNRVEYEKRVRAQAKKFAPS
# CSN deneddyl inh – inhibitors of human CSN-mediated cullin deneddylation; Q92905; Purified CSN, SCF-Nedd8-OG deneddylation, fluorescence polarization; inhibition, % at 12.5 µM; 360,000 compounds, 0.38% hits;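 active means pattern-corrected inhibition above about 35%, with an unprinted fluorescence ratio check between 0.5 and 1.5, limit read from the data, passing the limit was not always enough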
# Target sequence (Q92905 whole entry, looked up, one chain of several): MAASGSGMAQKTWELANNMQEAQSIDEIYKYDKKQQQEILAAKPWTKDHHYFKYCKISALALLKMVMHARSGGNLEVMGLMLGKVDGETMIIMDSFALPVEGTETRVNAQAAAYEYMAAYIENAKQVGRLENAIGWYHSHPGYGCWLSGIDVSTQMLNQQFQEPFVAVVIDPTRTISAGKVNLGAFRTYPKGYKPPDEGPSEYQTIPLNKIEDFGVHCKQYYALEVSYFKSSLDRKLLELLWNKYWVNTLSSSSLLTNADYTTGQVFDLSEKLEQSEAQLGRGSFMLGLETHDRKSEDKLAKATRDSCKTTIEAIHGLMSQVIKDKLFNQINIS
#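 Detection – fluorescence polarization · System – HEK293T-derived human Csn5 enzyme · Controls – substrate-only high control, full reaction low control · Timing – 90 min, room temperature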
# Rpn11 inh conf – Rpn11 inhibition confirmation, single concentration. shares compounds with Rpn11 block. purified human 26S proteasome, Ub4-pepOG fluorescence polarization; proteasome pretreated with epoxomicin. inhibition, % at 20 µM. 1,900 compounds, 29% hits
# MMP-2 counter-1 – MMP-2 (human) inhibition counter-screen; shares compounds with Rpn11 block; recombinant MMP-2, FRET peptide cleavage fluorescence; inhibition, % at 20 µM; 1,900 compounds, 4% hits; AID 602330;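 further: human MMP-2 activated beforehand with APMA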
# Thrombin FP – thrombin (bovine) inhibition counter-screen; shares compounds with Rpn11 block; bovine thrombin cleavage of Ub4-pepOG, fluorescence polarization; inhibition, % at 20 µM; 1,900 compounds, 13% hits; AID 602333;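 active means mean inhibition at least 40% at 20 µM, or signal 3 deviations below plate average, so some actives read negative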
# CSN deneddyl val – Csn5 (human) deneddylation inhibition, single-concentration validation. 540 compounds, 62% hits. Csn5 deneddylation of SCF-Nedd8OG, fluorescence polarization, 90 min. inhibition, % at 16.6 µM. shares compounds with CSN deneddyl inh. AID 720654; in the data active means inhibition above about 50%
# MMP-2 counter-2 – MMP-2 (human) inhibition, counter-screen for CSN hits. shares compounds with CSN deneddyl inh. recombinant MMP-2, FRET substrate fluorescence, 60 min. inhibition, % at 16.6 µM. 540 compounds, 33% hits. AID 720655;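 active means corrected plate-normalized z-score of 5 or more, or -5 or less, or inhibition of 15% or more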
# Thrombin cntr – blocks bovine thrombin in a CSN deneddylation counter-screen. shares compounds with CSN deneddyl inh. bovine thrombin cleavage of Ub4-pepOG, fluorescence polarization. inhibition, % at 16.6 µM. 540 compounds, 49% hits;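 active means inhibition at or above a set limit, with a fluorescence interference ratio between 0.5 and a set maximum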
# Numbers stand for hits; 0 = inactive; - = not tested or not shown; + = active, no number. Sampled rows, rich in hits. Any-hit rate of the full collection: about 1.8%. Unless noted, no stated cut-off is given here; in the data, active means inhibition above about 40%; inactive means the rest.
SMILES,HNF4A DNA FP,TPT1 inh,Rpn11 block,SENP1 FRET inh,UBC9 SUMO inh,CSN deneddyl inh,Rpn11 inh conf,MMP-2 counter-1,Thrombin FP,CSN deneddyl val,MMP-2 counter-2,Thrombin cntr
COc1ccc(OCCSc2nnc(CCNC(=O)c3ccc(Cl)c(Cl)c3)n2C)cc1,0,0,0,0,0,0,-,-,-,-,-,-
Cc1nc(S/C(=C\c2ccc(-c3ccc(C(=O)O)c(Cl)c3)o2)C(=O)O)n[nH]1,0,-,+,0,0,73,197,0,0,-,19,0
COc1ccccc1/C=c1\sc2nc(-c3ccccc3OC)nn2c1=O,0,0,0,0,0,0,-,-,-,-,-,-
O=C1c2cccc(NCCCNCCO)c2C(=O)c2cccc(NCCCNCCO)c21,0,-,+,0,-,94,0,0,0,0,34,0
COc1ccc(NC(=O)CN(C)S(=O)(=O)c2cccc3nsnc23)cc1,0,0,0,0,0,0,-,-,-,-,-,-
CCCCn1c(N)c(N(CC(C)C)C(=O)c2cccc(S(=O)(=O)N(C)c3ccc(C)cc3)c2)c(=O)[nH]c1=O,0,0,0,0,-,0,-,-,-,-,-,-
CC(=O)Nc1ccc(S(=O)(=O)NC2(c3ccccc3)C(=O)N(C)C(=O)N(C)C2=O)cc1,0,-,0,0,-,0,-,-,-,-,-,-
O=C(CCCN1C(=O)/C(=C/c2ccco2)SC1=S)Nc1ccccc1C(=O)O,0,0,+,0,0,39,0,0,0,83,25,32
COc1cc(N(C)C)ccc1C=c1c2ccccc2n2c1cc(-c1ccccc1)[n+]2C,0,-,+,0,-,71,98,0,82,0,73,57
COc1cc(Cl)cc(/C=N\NC(=O)c2ccc3c(c2)OCO3)c1O,0,-,+,0,-,99,134,0,76,0,23,0
O=C(O)CCCCCN1C(=O)/C(=C/c2cn(-c3ccccc3)nc2-c2cccs2)SC1=S,0,-,+,0,-,92,84,0,48,82,0,22
COc1ccccc1/C=C1\SC(=S)N(CCC(=O)Nc2ccc(C(=O)O)c(O)c2)C1=O,0,0,0,0,0,0,-,-,-,-,-,-
Cc1nc(NC2=NCN(Cc3ccco3)CN2)nc2ccccc12,-,-,-,-,0,-,-,-,-,-,-,-
CC1(C(=O)NC2CCCC2)CCC(=O)N1Cc1ccccc1Cl (stereo not given),0,0,0,0,0,0,-,-,-,-,-,-
COc1ccc(Br)cc1/C=c1\sc2nc(-c3ccco3)nn2c1=O,0,0,+,0,52,41,0,0,0,70,0,0
O=C(CCN1C(=O)/C(=C/c2ccco2)SC1=S)Nc1ccc(C(=O)O)c(O)c1,0,0,+,0,-,52,0,0,0,73,0,0
C=CCOc1c(CNc2ncn[nH]2)cccc1OCC,0,0,0,0,0,0,-,-,-,-,-,-
CC(=O)NC1=NC(=O)/C(=C/c2cc(C)n(-c3cccc(C(=O)O)c3)c2C)S1,49,-,+,0,0,61,+,40,136,0,16,53
Cc1cc(N2CCN(c3ccc([N+](=O)[O-])c4cccnc34)CC2)c2ccccc2n1,0,0,+,0,0,59,48,0,0,105,0,0
